From ChEMBL document CHEMBL4354800, “Amphiphilic nebramine-based hybrids Rescue legacy antibiotics from intrinsic resistance in multidrug-resistant Gram-negative bacilli” (Eur J Med Chem, 2019)

How the values were obtained:
Assay type in all cases: functional
[1] = test system: Pseudomonas aeruginosa; experiment: Potentiation of moxifloxacin-induced antibacterial activity against wild type Pseudomonas aeruginosa PAO1 assessed as fold reduction in moxifloxacin MIC at 7.5 uM incubated for 18 hrs by broth microdilution method
In short: (§1)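 CLSI broth microdilution. Overnight cultures were set to 0.5 McFarland in saline, diluted 1:50 in Mueller-Hinton broth to a final 5 × 10^5 CFU/mL, and incubated 18 h at 37 °C against 2-fold antibiotic dilutions. A fixed adjuvant level was present throughout. MIC = lowest concentration with no visible turbidity, confirmed at 590 nm. Potentiation = fold drop in antibiotic MIC versus antibiotic alone.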

[2] = test system: Pseudomonas aeruginosa; experiment: Synergistic antibacterial activity against MDR/XDR Pseudomonas aeruginosa isolate PA264-104354 harboring GyrA T83I mutant assessed as fractional inhibitory concentration index in presence of moxifloxacin incubated for 18 hrs by broth microdilution method
In short: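 Checkerboard synergy assay. Antibiotic and adjuvant in twofold dilutions in Mueller-Hinton broth. Inoculum 5 × 10^5 CFU/mL from a 0.5 McFarland suspension, 18 h at 37 °C, MIC read by turbidity and confirmed at 590 nm. FIC = MIC in combination / MIC alone for each agent, FICI = sum. Interpreted as ≤0.5 synergy, 0.5–4 no interaction, >4 antagonism.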

[3] = test system: Pseudomonas aeruginosa; experiment: Potentiation of moxifloxacin-induced antibacterial activity against MDR/XDR Pseudomonas aeruginosa isolate 100036 harboring GyrA T83I mutant assessed as fold reduction in moxifloxacin MIC at 7.5 uM incubated for 18 hrs by broth microdilution method; in short: as §1
[4] = test system: Pseudomonas aeruginosa; experiment: Potentiation of moxifloxacin-induced antibacterial activity against MDR/XDR Pseudomonas aeruginosa isolate 101885 harboring GyrA T83I mutant assessed as fold reduction in moxifloxacin MIC at 7.5 uM incubated for 18 hrs by broth microdilution method; in short: as §1
[5] = test system: Pseudomonas aeruginosa; experiment: Potentiation of minocycline-induced antibacterial activity against MDR/XDR Pseudomonas aeruginosa isolate 91433 devoid of GyrA T83I mutant assessed as fold reduction in minocycline MIC at 7.5 uM incubated for 18 hrs by broth microdilution method
[6] = test system: Pseudomonas aeruginosa; experiment: Potentiation of minocycline-induced antimicrobial activity against MDR/XDR Pseudomonas aeruginosa isolate PA262-101856 harboring GyrA Thr83Ile mutant assessed as minocycline MIC50 incubated for 18 hrs by broth microdilution method (reference value: 16 microg/ml); details: isolate PA262-101856, 18 h
[7] = test system: Acinetobacter baumannii; experiment: Potentiation of rifampicin-induced antibacterial activity against multidrug-resistant Acinetobacter baumannii AB027 assessed as fold reduction in rifampicin MIC at 7.5 uM incubated for 18 hrs by broth dilution method; in short: as §1
[8] = test system: Acinetobacter baumannii; experiment: Potentiation of rifampicin-induced antibacterial activity against multidrug-resistant Acinetobacter baumannii AB031 assessed as fold reduction in rifampicin MIC at 7.5 uM incubated for 18 hrs by broth dilution method; in short: as §1
[9] = test system: Pseudomonas aeruginosa; experiment: Potentiation of minocycline-induced antimicrobial activity against MDR/XDR Pseudomonas aeruginosa isolate PA260-97103 harboring GyrA Thr83Ile mutant assessed as minocycline MIC80 incubated for 18 hrs by broth microdilution method (reference value: 32 microg/ml); details: isolate PA260-97103, 18 h
[10] = test system: Pseudomonas aeruginosa; experiment: Potentiation of rifampicin-induced antimicrobial activity against MDR/XDR Pseudomonas aeruginosa isolate 100036 harboring GyrA Thr83Ile mutant assessed as rifampicin MIC80 incubated for 18 hrs by broth microdilution method (reference value: 16 microg/ml); details: isolate 100036, 18 h
[11] = test system: Pseudomonas aeruginosa; experiment: Potentiation of rifampicin-induced antimicrobial activity against MDR/XDR Pseudomonas aeruginosa isolate PA264-104354 harboring GyrA Thr83Ile mutant assessed as rifampicin MIC80 incubated for 18 hrs by broth microdilution method (reference value: 16 microg/ml); details: isolate PA264-104354, 18 h
[12] = test system: Pseudomonas aeruginosa; experiment: Potentiation of rifampicin-induced antimicrobial activity against MDR/XDR Pseudomonas aeruginosa isolate 91433 devoid of GyrA Thr83Ile mutant assessed as rifampicin MIC80 incubated for 18 hrs by broth microdilution method (reference value: 16 microg/ml); details: isolate 91433, 18 h
[13] = test system: Pseudomonas aeruginosa; experiment: Potentiation of minocycline-induced antimicrobial activity against MDR/XDR Pseudomonas aeruginosa isolate 100036 harboring GyrA Thr83Ile mutant assessed as minocycline MIC80 incubated for 18 hrs by broth microdilution method (reference value: 32 microg/ml); details: isolate 100036, 18 h
[14] = test system: Acinetobacter baumannii; experiment: Antimicrobial activity against multidrug-resistant Acinetobacter baumannii ATCC 17978 incubated for 18 hrs by broth dilution method; details: ATCC 17978, 18 h
In short: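 Broth microdilution per CLSI: overnight cultures set to 0.5 McFarland in saline, diluted 1:50 in Mueller-Hinton broth to a final 5 × 10^5 CFU/mL, added to 2-fold serial dilutions, incubated 18 h at 37 °C; MIC is the lowest concentration without visible turbidity, confirmed at 590 nm.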

[15] = test system: Acinetobacter baumannii; experiment: Synergistic antibacterial activity against multidrug-resistant Acinetobacter baumannii AB92247 assessed as fractional inhibitory concentration index in presence of rifampicin incubated for 18 hrs by broth dilution method
[16] = test system: Escherichia coli; experiment: Synergistic antibacterial activity against Escherichia coli ATCC 25922 assessed as fractional inhibitory concentration index in presence of rifampicin incubated for 18 hrs by broth dilution method
In short: (§2)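 Checkerboard titration of the adjuvant against the antibiotic, run under the CLSI microdilution conditions (MHB, 5 × 10^5 CFU/mL, 18 h, 37 °C). Each agent's FIC is its MIC in combination divided by its MIC alone; FICI is the sum of the two FICs. FICI ≤0.5 was read as synergy, >0.5–4.0 as no interaction, and >4.0 as antagonism.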

[17] = test system: Klebsiella pneumoniae; experiment: Synergistic antibacterial activity against Klebsiella pneumoniae 113250 assessed as fractional inhibitory concentration index in presence of minocycline incubated for 18 hrs by broth dilution method; in short: as §2
[18] = test system: Klebsiella pneumoniae; experiment: Synergistic antibacterial activity against Klebsiella pneumoniae 113254 assessed as fractional inhibitory concentration index in presence of minocycline incubated for 18 hrs by broth dilution method; in short: as §2
[19] = test system: Pseudomonas aeruginosa; experiment: Potentiation of rifampicin-induced antibacterial activity against wild type Pseudomonas aeruginosa PAO1 assessed as fold reduction in rifampicin MIC at 4.1 uM incubated for 18 hrs by broth microdilution method; in short: as §1
[20] = test system: Enterobacter cloacae; experiment: Potentiation of rifampicin-induced antibacterial activity against Enterobacter cloacae 117029 assessed as fold reduction in rifampicin MIC at 4.1 uM incubated for 18 hrs by broth dilution method
In short: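 Antibiotic MIC determined by CLSI broth microdilution (MHB, 5 × 10^5 CFU/mL, 18 h, 37 °C), once alone and once with a fixed concentration of the adjuvant. Potentiation is the ratio of the antibiotic MIC alone to its MIC in the presence of the adjuvant.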

[21] = test system: Pseudomonas aeruginosa; experiment: Potentiation of rifampicin-induced antibacterial activity against MDR/XDR Pseudomonas aeruginosa isolate PA260-97103 harboring GyrA T83I mutant assessed as fold reduction in rifampicin MIC at 9 uM incubated for 18 hrs by broth microdilution method; in short: as §1

## COc1c(N2C[C@@H]3CCCN(CCCCCCCCCCCCO[C@@H]4[C@@H](O)[C@H](N)C[C@H](N)[C@H]4O[C@H]4O[C@H](CN)[C@@H](O)C[C@H]4N)[C@@H]3C2)c(F)cc2c(=O)c(C(=O)O)cn(C3CC3)c12.Cl.Cl.Cl.Cl.Cl
[1]
  fold change (FC): 8
[2]
  fractional inhibitory concentration index (FICI): 0.09
[3]
  fold change (FC): 16
[4]
  fold change (FC): 4
[5]
  fold change (FC): 32
[6]
  MIC50: 0.5 µg/mL
[7]
  fold change (FC): 32
[8]
  fold change (FC): 64
[9]
  MIC80: 1 µg/mL
[10]
  MIC80: 0.13 µg/mL
[11]
  MIC80: 0.13 µg/mL
[12]
  MIC80: 0.13 µg/mL
[13]
  MIC80: 1 µg/mL

## Cl.Cl.Cl.Cl.Cl.NC[C@H]1O[C@H](O[C@H]2[C@H](OCCCCCCCCCCCCN3CCN(c4cc5c(cc4F)c(=O)c(C(=O)O)cn5C4CC4)CC3)[C@@H](O)[C@H](N)C[C@@H]2N)[C@H](N)C[C@@H]1O
[14]
  MIC: 128 µg/mL
[15]
  fractional inhibitory concentration index (FICI): 0.039
[16]
  fractional inhibitory concentration index (FICI): 0.133
[17]
  fractional inhibitory concentration index (FICI): 0.504
[18]
  fractional inhibitory concentration index (FICI): 0.504
[19]
  fold change (FC): >=256
[20]
  fold change (FC): >=256

## Cl.Cl.Cl.Cl.Cl.Cl.NC[C@H]1O[C@H](O[C@H]2[C@H](OCCCCCCCCCCN3CCN(Cc4cccc5ccccc45)CC3)[C@@H](O)[C@H](N)C[C@@H]2N)[C@H](N)C[C@@H]1O
[21]
  fold change (FC): 64
